Activity calls are given as the source filed them.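 Rule for the calls, unless noted: active = a full or partial loss of lipid-probe fluorescence in the fish gall bladder, intestine or both, judged by eye; inactive = no fluorescence loss, or compound toxic to the fish.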
Experiments:
[1] = inhibitors of TNFa-induced NFkB p65 translocation, primary screen, imaging, HUVEC, MLSMR starter and 10KST1 sets (AID 438;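 active = inhibition above 20% together with a positive visual image hit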;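 note: compound added about 3h40 before a 20 min TNFalpha stimulation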;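 for inhibition: signal is the nuclear over cytoplasmic p65 intensity ratio per well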); conditions: HUVEC TNFa-induced p65 nuclear translocation; cell count: measured here: nuclei count (cytotoxicity indicator), at 2.08 µM; inhibition: at 2 µM, stronger effect = higher value, 0% TNFa-plus-vehicle, 100% no-TNFa wells
[2] = reduction of polyQ htt aggregates in cells – imaging, exon1htt(103Q)mCFP cells, high-content imaging, primary screen (AID 483;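 active = visual image review flags a hit and inhibition of aggregation exceeds 20%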;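 note: compound exposure lasted 3 days before fixation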;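 for nuclei count: percent of the per-plate median nuclei count of sample wells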); conditions: exon1htt(103Q)mCFP cell line, aggregate imaging, at 2 µM; inhibition of aggregation: stronger effect = higher value; nuclei count: measured here: cell count, toxicity
[3] = endothelial E-selectin expression blockers – imaging, HUVEC, immunofluorescence, MLSMR starter and 10KST1 sets, primary screen (AID 487;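 active = visually confirmed hit in the image check and inhibition above 20%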;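 for inhibition: signal is fraction of cell area covered by stained E-selectin grains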;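 for nuclei count: 100% = median nuclei count of all wells on the same plate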); conditions: HUVEC TNFalpha-induced E-selectin immunofluorescence imaging, at 2 µM; inhibition: stronger effect = higher value; nuclei count: measured here: cell number, toxicity
[4] = biological target: Voltage-gated potassium channel subunit beta-2 (Rattus norvegicus) (UniProt P62483); test: inhibitors of rat Kvbeta2 reductase activity – biochemical, NADPH fluorescence, primary screen (AID 622;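 active = fluorescence slope higher than the sample average by over 3 SD, cut at about -0.22 in these data, passing the limit was not always enough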;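 note: slope of raw intensity against log time taken from 70 to 1610 s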); conditions: recombinant KvBeta, 4-cyanobenzaldehyde reduction, at 10 µM, stronger effect = higher value
Chain of Voltage-gated potassium channel subunit beta-2 (Rattus norvegicus) (P62483 whole entry, looked up): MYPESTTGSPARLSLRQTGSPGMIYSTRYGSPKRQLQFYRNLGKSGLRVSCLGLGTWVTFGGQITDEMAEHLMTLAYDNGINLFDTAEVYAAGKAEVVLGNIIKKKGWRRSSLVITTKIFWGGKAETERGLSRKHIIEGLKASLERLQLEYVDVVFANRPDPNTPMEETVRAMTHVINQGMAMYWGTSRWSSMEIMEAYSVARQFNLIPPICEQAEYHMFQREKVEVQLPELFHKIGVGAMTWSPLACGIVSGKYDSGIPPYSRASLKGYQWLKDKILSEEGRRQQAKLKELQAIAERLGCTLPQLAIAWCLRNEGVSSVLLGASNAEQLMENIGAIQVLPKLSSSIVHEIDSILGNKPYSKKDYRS

[5] = biological target: Voltage-gated potassium channel subunit beta-2 (Rattus norvegicus) (UniProt P62483); test: enhancers of rat Kvbeta2 NADPH turnover – biochemical, NADPH fluorescence, primary screen (AID 623;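 active = NADPH fluorescence slope more negative than the mean of all samples by about 3 SD, 99.7% confidence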;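 note: fluorescence intensity change per second fitted from 20 to 320 s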); conditions: Recombinant KvBeta, NADPH fluorescence decrease slope, 10 min; at 10 µM; stronger effect = lower value
[6] = biological target: Alpha-2C adrenergic receptor (Homo sapiens) (UniProt P18825); test: compounds altering alpha2C-coupled GIRK flux – cell-based, HEK293 alpha2C/GIRK1/2, thallium flux, primary screen (AID 624;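 active = fluorescence slope after compound addition differing from the mean of all screened samples at 99.7% confidence, in either direction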;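 note: slope of fluorescence ratio to pre-addition baseline per second over 15 to 24 s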); conditions: thallium flux BTC fluorescence, at 10 µM, actives lie on both sides
Chain of Alpha-2C adrenergic receptor (Homo sapiens) (P18825 whole entry, looked up): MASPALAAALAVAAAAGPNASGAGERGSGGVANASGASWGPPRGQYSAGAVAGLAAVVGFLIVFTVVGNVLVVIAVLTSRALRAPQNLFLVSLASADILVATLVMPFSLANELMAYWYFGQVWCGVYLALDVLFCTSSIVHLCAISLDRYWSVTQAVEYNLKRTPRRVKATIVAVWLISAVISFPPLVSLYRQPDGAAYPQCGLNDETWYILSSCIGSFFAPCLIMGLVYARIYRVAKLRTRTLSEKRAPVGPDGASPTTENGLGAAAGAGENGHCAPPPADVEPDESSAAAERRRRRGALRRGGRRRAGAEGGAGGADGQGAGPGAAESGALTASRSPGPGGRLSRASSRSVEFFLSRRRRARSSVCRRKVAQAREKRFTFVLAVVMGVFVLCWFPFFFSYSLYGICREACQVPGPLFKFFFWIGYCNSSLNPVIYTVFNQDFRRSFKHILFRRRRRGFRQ

[7] = inhibitors of larval lipid processing in zebrafish, primary screen, whole organism, PED6 fluorescence, gall bladder and intestine (AID 686); conditions: Zebrafish larvae PED6 lipid processing, fluorescence scoring; screened at 20 µM (by protocol);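 note: larvae 5 to 7 days old with five fish per well; signal comes from phospholipase A2 cleavage of quenched PED6 carried via bile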
In short: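 Incubation: overnight exposure of larvae to compound plus PED6 / Test system: live zebrafish larvae aged 5-7 days, whole organism / Amount: 5 larvae per well / Read-out basis: visual per-well fluorescence inhibition score / Signal: visual fluorescence microscopy scoring of gall bladder, gut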

[8] = blockers of RIG-like receptor reporter activation – cell-based, Sendai virus stimulus, luciferase, 10K MLSCN set, TLR/RLR signaling modifier project, primary screen (AID 602276;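 active = inhibition at or above 50% at 10 µM; inactive = inhibition below 50%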;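 note: firefly luciferase from ISG56 promoter only with Renilla not read in this screen; 0% = Sendai virus plus DMSO and 100% = medium plus DMSO without virus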); conditions: HEK293 RL24 IRF3 luciferase reporter, at 10 µM, stronger effect = higher value
[9] = TLR3 IRF3 reporter activation blockers – cell-based, poly I:C stimulus, luciferase, 10K MLSCN set, primary screen (AID 602277;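 active = inhibition of the reporter signal at or above 50%; inactive = inhibition below 50%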); conditions: HEK293-TLR3 RL24 IRF3 luciferase reporter, at 10 µM, stronger effect = higher value

Row | Structure (SMILES) | cell count [1] | inhibition [1] | inhibition of aggregation [2] | nuclei count [2] | inhibition [3] | nuclei count [3] | fluorescence slope [4] | NADPH fluorescence slope [5] | slope [6] | outcome [7] | inhibition [8] | inhibition [9]
1 | Cn1c(C(=O)OC(C(=O)NC2CCCC2)c2cccnc2)cc2sccc21 (stereo unspecified) | 495 | 4% (inactive) | 9.5% (inactive) | 100% | -76.7% (inactive) | 102% | -0.437 (inactive) | -5.4e-05 (inactive) | 0.00446 (inactive) | active; weak signal in gallbladder and intestine | 18.1% (inactive) | 15.4% (inactive)
2 | CCN(CC)S(=O)(=O)c1ccc(NC(=O)c2cccc3c2C(=O)N(CCOC)C3)cc1 | 778 | -3.6% (inactive) | 5.3% (inactive) | 93.3% | -84.2% (inactive) | 129% | -0.244 (inactive) | -2.6e-05 (inactive) | 0.00636 (inactive) | inactive | 10.3% (inactive) | 26.3% (inactive)
3 | Clc1ccc(Cl)c(-c2nn3c(Cn4cnc5ccccc54)nnc3s2)c1 | 566 | 15.8% (inactive) | -6.5% (inactive) | 102% | -91.4% (inactive) | 121% | -0.446 (inactive) | -3.8e-05 (inactive) | 0.00462 (inactive) | inactive | 13.6% (inactive) | 13.1% (inactive)
4 | CCn1cnc2sc(C(=O)Nc3ccc4c(c3)OCO4)c(C)c2c1=O | 473 | -14.7% (inactive) | 7.4% (inactive) | 102% | -47.6% (inactive) | 90.6% | -0.361 (inactive) | -7e-05 (inactive) | 0.00678 (inactive) | inactive | -47.3% (inactive) | -111% (inactive)
5 | C=C(C)Cn1c(CCCNC(=O)C(C)(C)C)nc2ccccc21 | 770 | -19.6% (inactive) | -0.5% (inactive) | 106% | 14% (inactive) | 110% | -0.397 (inactive) | -3.4e-05 (inactive) | 0.00533 (inactive) | inactive | 6.04% (inactive) | 98.2% (active)
6 | COc1ccc(OC)c(Nc2nc(-c3cccs3)cs2)c1 | 333 | 1.5% (inactive) | -9.1% (inactive) | 104% | -35.5% (inactive) | 110% | -0.444 (inactive) | -6e-05 (inactive) | 0.00343 (inactive) | active; weak signal in gallbladder and intestine | 7.1% (inactive) | -5.46% (inactive)
7 | FC(F)(F)c1ccc(Sc2nnc(-c3cccs3)n2CC2CCCO2)nc1 (stereo unspecified) | 357 | -21.4% (inactive) | -3% (inactive) | 83.2% | -85.5% (inactive) | 104% | -0.424 (inactive) | -7.7e-06 (inactive) | 0.00449 (inactive) | inactive | 13.6% (inactive) | 6.99% (inactive)
8 | CCOc1ccc(CCNc2nc3c(c(=O)n(C)c(=O)n3C)n2CC)cc1OCC | 602 | 6.3% (inactive) | -0.6% (inactive) | 89.6% | -23.5% (inactive) | 119% | -0.305 (inactive) | 3.7e-06 (inactive) | 0.00587 (inactive) | inactive | 18.8% (inactive) | 9% (inactive)
9 | Cc1cc(C)cc(N2C(=O)C3C4C=CC(C4)C3C2=O)c1 (stereo unspecified) | 643 | -4.8% (inactive) | -4.9% (inactive) | 98.2% | 28% (inactive) | 99.1% | -0.451 (inactive) | -4.1e-05 (inactive) | 0.00599 (inactive) | inactive | 13.3% (inactive) | 14.4% (inactive)
10 | COC(=O)C1=C(C)N(Cc2ccco2)C(=O)C1 | 302 | 0.7% (inactive) | 26.2% (inactive) | 99.6% | -12.5% (inactive) | 101% | -0.42 (inactive) | -3.5e-05 (inactive) | 0.00527 (inactive) | inactive | 8.55% (inactive) | 8.79% (inactive)
11 | CCSCc1nnc(SCC(=O)Nc2cccc(SC)c2)n1C | 492 | -5.8% (inactive) | 0.2% (inactive) | 101% | -43.2% (inactive) | 147% | -0.452 (inactive) | -4.6e-05 (inactive) | 0.00484 (inactive) | inactive | 9.84% (inactive) | 18.9% (inactive)
12 | Cc1cccc(C(=O)O)c1NC(=O)c1ccc(F)cc1 | 343 | 0.2% (inactive) | -4.7% (inactive) | 99.9% | 21.9% (inactive) | 97.3% | -0.333 (inactive) | -1.3e-05 (inactive) | 0.00577 (inactive) | inactive | -3.9% (inactive) | 2.7% (inactive)
13 | O=C(Nc1ccccc1Cl)c1c(F)c(F)c(F)c(F)c1F | 407 | 5.5% (inactive) | 2.9% (inactive) | 103% | -166% (inactive) | 116% | -0.479 (inactive) | -3e-05 (inactive) | 0.00592 (inactive) | inactive | -7.6% (inactive) | -12.7% (inactive)

— PubChem BioAssay
